From PubChem
An excerpt weighted towards active compounds, which were near 11% of everything screened.
Diaph act CS: compounds boosting diaphorase resazurin reduction – biochemical, uHTS, resorufin fluorescence, counter-screen for diaphorase-coupled primary assays, primary screen; activation factor at 20 µM; Diaphorase/resazurin coupled assay, 16 min; active compounds read high; 1 = vehicle wells, 0 = NADH-free wells; AID 1229, 2008; 190,000 tested, 0.005% active;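 active means diaphorase activity raised at least twofold by the compound at 20 µM; inactive means activation factor below 2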
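System – purified diaphorase enzyme from Clostridium kluyveri · Input – enzyme 0.07 U/mL final · Also added – final NADH 0.114 mM, resazurin 0.1 mM · Measured by – fluorescence of resorufin, 544 nm excitation, 590 nm emission · Timing – 16 min enzyme reaction, ambient temperature · Measure – resorufin increase flagging diaphorase activators or reducers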
L major viab: Leishmania major promastigote growth inhibition, primary screen | Leishmania major promastigotes, resazurin fluorescence viability | inhibition, % at 10 µM | 200,000 tested, 9% active | AID 1063, 2008;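 further: promastigotes grown with compound for 44 hours at 28 °C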
WT yeast gro inh: growth inhibition of WT strain, primary screen, mitochondrial fusion inhibitor project, WT and mutant strains, chemical genetic | 190,000 tested, 2.1% active | AID 1362, 2008 | mitochondrial fusion phenotypic screen | inhibition, % at 10 µM; in the data active means inhibition above about 58%; tested in S. cerevisiae
G6PDH CS: L. mesenteroides G6PDH inhibitors, counter-screen for G6PDH-coupled screening assays, biochemical, Leuconostoc mesenteroides enzyme. Purified L. mesenteroides G6PDH, diaphorase/resazurin coupled fluorescence, 45 min. 200,000 tested, 0.12% active. inhibition, % at 5 µM. glucose-6-phosphate dehydrogenase [Leuconostoc mesenteroides]
Diaph inh CS: diaphorase inhibitors and chemical oxidizers, primary screen, counter-screen for diaphorase-coupled primary assays, biochemical, uHTS, resorufin fluorescence. 190,000 tested, 0.69% active. inhibition, % at 20 µM. AID 1217, 2008. diaphorase resazurin-to-resorufin fluorescence, NADH, 16 min; bacterial (C. kluyveri) enzyme, not human;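 active means primary screen inhibition at 20 µM above a set limit, cut at about 50% in these data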;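 further: plate controls were DMSO with full reaction for no effect and wells lacking NADH for full effect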
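Test system: Clostridium kluyveri diaphorase enzyme / Quantity: diaphorase at 0.14 U/mL in enzyme working solution / Incubation: 16-min room-temperature incubation before reading / Benchmarks: NADH-free wells as positive control, DMSO-only neutral wells / Signal: resorufin fluorescence 544/590 nm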
* hit, by the source's call. Unless noted, no stated cut-off is given here; in the data, active means inhibition above about 50%; inactive means the rest.

How did COc1ccc(NCc2nc3ccccc3n2CCOc2ccccc2)cc1 do in these assays?
Diaph act CS: 1; L major viab: 87*; WT yeast gro inh: 21; G6PDH CS: -20; Diaph inh CS: 3

Results for O=C(N/N=C/c1ccc(N2CCOCC2)cc1)c1ccccc1OCCOc1ccccc1 ?
Diaph act CS: 0.9; L major viab: 61*; WT yeast gro inh: 5; G6PDH CS: -6; Diaph inh CS: 7

How did CN(C)CCCN1C(=O)c2cccc3c([N+](=O)[O-])ccc(c23)C1=O do in these assays?
Diaph act CS: 1; L major viab: 100*; WT yeast gro inh: 58; G6PDH CS: 9; Diaph inh CS: -1

What do the screens show for `FC(F)(F)c1cc(-c2cccs2)nc(-n2cc(Cl)cn2)n1`?
Diaph act CS: 0.9; L major viab: 2; WT yeast gro inh: 7; G6PDH CS: 0; Diaph inh CS: 11

Results for CCOC(=O)N1CCOCCOCCN(C(=O)OCC)CCOCC1 ?
Diaph act CS: 0.8; L major viab: -6; WT yeast gro inh: 2; G6PDH CS: 2; Diaph inh CS: 17

What do the screens show for `O=C(COC(=O)CCOc1ccccc1)Nc1ncc(Cl)cc1Cl`?
Diaph act CS: 0.9; L major viab: -8; WT yeast gro inh: -4; G6PDH CS: -1; Diaph inh CS: 15

What do the screens show for `CN=C1CC(C)(C)CC(=O)/C1=C(/O)CCCN1C(=O)c2ccccc2C1=O`?
Diaph act CS: 1; L major viab: -4; WT yeast gro inh: -5; G6PDH CS: 8; Diaph inh CS: 1

Results for COC(=O)Nc1snnc1C ?
Diaph act CS: 0.9; L major viab: -4; WT yeast gro inh: 63*; G6PDH CS: 15; Diaph inh CS: 8

What do the screens show for `Cc1ncc(CO)c(/C=N/NC(=S)Nc2ccc(Cl)c(Cl)c2)c1O`?
Diaph act CS: 0.8; L major viab: 73*; WT yeast gro inh: 28; G6PDH CS: -11; Diaph inh CS: 16

How did O=[N+]([O-])c1cccc(-c2nc(-c3ccccc3)c(-c3cccs3)[nH]2)c1 do in these assays?
Diaph act CS: 0.9; L major viab: 14; WT yeast gro inh: 0; G6PDH CS: 2; Diaph inh CS: 10

How did Cc1ccc(-c2csc(NC(=S)NC(=O)c3ccco3)n2)cc1 do in these assays?
Diaph act CS: 1; L major viab: -8; WT yeast gro inh: -25; G6PDH CS: -3; Diaph inh CS: 2

What do the screens show for `COc1ccc(-c2cc(-c3cc(C)ccc3O)[nH]n2)cc1`?
Diaph act CS: 0.7; L major viab: 24; WT yeast gro inh: 46; G6PDH CS: 20; Diaph inh CS: 29

Results for COc1ccc(C=O)cc1COc1ccccc1F ?
Diaph act CS: 0.8; L major viab: 61*; WT yeast gro inh: -4; G6PDH CS: -2; Diaph inh CS: 20

How did OCCN1CCN(CC(O)COc2ccc3c(c2)OCO3)CC1 (configuration not stated) do in these assays?
Diaph act CS: 0.9; L major viab: -2; WT yeast gro inh: 14; G6PDH CS: 8; Diaph inh CS: 12

Results for Cc1ccccc1NC(=O)COC(=O)CN1C(=O)NC(C)(C)C1=O ?
Diaph act CS: 0.8; L major viab: -4; WT yeast gro inh: 9; G6PDH CS: 9; Diaph inh CS: 15

What do the screens show for `COC(=O)c1ccc(-n2c(C)cc(-c3csc(NC(=O)c4ccc(S(=O)(=O)N(C)C)cc4)n3)c2C)cc1`?
Diaph act CS: 0.8; L major viab: 57*; WT yeast gro inh: -2; G6PDH CS: 2; Diaph inh CS: 15

Results for O=C(C(Cc1ccccc1)NS(=O)(=O)c1cccc2cccnc12)N1CCc2ccccc21 (configuration not stated) ?
Diaph act CS: 0.9; L major viab: 94*; WT yeast gro inh: 3; G6PDH CS: -3; Diaph inh CS: 13

What do the screens show for `CC(C)N(C)NC(=S)Nc1ccccc1`?
Diaph act CS: 1; L major viab: 62*; WT yeast gro inh: -9; G6PDH CS: 5; Diaph inh CS: 5

What do the screens show for `O=C(O)c1cc(S(=O)(=O)Nc2ccc(N3CCCCC3)cc2)ccc1Cl`?
Diaph act CS: 0.9; L major viab: -9; WT yeast gro inh: 0; G6PDH CS: 6; Diaph inh CS: 10

Results for CC(=O)Nc1ccc(NC(=O)CN(c2cccc([N+](=O)[O-])c2)S(C)(=O)=O)cc1 ?
Diaph act CS: 0.9; L major viab: -1; WT yeast gro inh: 8; G6PDH CS: 6; Diaph inh CS: 6

How did COc1cccc(CN(CC2CCCO2)S(=O)(=O)c2ccc(-n3cnnn3)c(OC)c2)c1 (configuration not stated) do in these assays?
Diaph act CS: 0.9; L major viab: 5; WT yeast gro inh: -1; G6PDH CS: 12; Diaph inh CS: 6

Results for Clc1ccc(SCCN2CCNCC2)cc1 ?
Diaph act CS: 0.7; L major viab: 100*; WT yeast gro inh: -4; G6PDH CS: 8; Diaph inh CS: 29

Results for CC(NC(=O)OCc1ccccc1)C(=O)NCC(=O)NC(Cc1ccc(OC(C)(C)C)cc1)C(=O)OC(C)(C)C (configuration not stated) ?
Diaph act CS: 0.8; L major viab: 53*; WT yeast gro inh: 0; G6PDH CS: -8; Diaph inh CS: 16

Results for Cc1ccc(CN2C3CCCC2CC(NC(=O)c2ccc(C)cc2)C3)cc1 (configuration not stated) ?
Diaph act CS: 0.9; L major viab: 81*; WT yeast gro inh: -10; G6PDH CS: 14; Diaph inh CS: 8

What do the screens show for `Cc1ccc(-c2nc3c(c(=O)c4ccccc4n3C)c(=O)n2-c2ccccc2)cc1`?
Diaph act CS: 0.5; L major viab: 34; WT yeast gro inh: 7; G6PDH CS: -6; Diaph inh CS: 53*

Results for CCN(CC)S(=O)(=O)c1cc(C(=O)Nc2ccccc2[N+](=O)[O-])ccc1Cl ?
Diaph act CS: 0.9; L major viab: 78*; WT yeast gro inh: -2; G6PDH CS: -22; Diaph inh CS: 13

How did Cc1ccc(NC(=O)C2CCN(c3cnccn3)CC2)cc1 do in these assays?
Diaph act CS: 0.9; L major viab: 78*; WT yeast gro inh: -5; G6PDH CS: -1; Diaph inh CS: 10

Results for Fc1ccc(NC(=S)Nc2ccc(Cl)cc2)cc1 ?
Diaph act CS: 1.2; L major viab: 63*; WT yeast gro inh: 16; G6PDH CS: -3; Diaph inh CS: -16
